Bioassay records (PubChem)
T cell modulator: T cell immune modulators affecting CD8 T cell-vesicle binding. 2C CD8+ T cell-vesicle binding, flow cytometry; active compounds read low. response (vesicle binding), % at 7 µM. 330,000 compounds, 0.068% hits. AID 2052;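 active = response, share of CD8 T cells binding vesicles, and their 90th percentile fluorescence all below set limits, cut at about 80% in these data, passing the limit was not always enough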;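 also: values below 100% mean blocked vesicle binding to the CD8+ T cells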
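Assay system: 2C TCR transgenic mouse naive CD8+ T cells, MACS-purified | Read-out: CD8+ gate FL2 mean fluorescence as % of same-row positive control | Signal: High-throughput flow cytometry with anti-B7-1 and anti-CD8 staining | Timing: Binding step 1.5 h, 37 °C, antibody labelling 20 min, ice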
DSG3 Ab inh: blocks pemphigus antibody binding to human desmoglein-3 | DSG3-coupled beads, scFv-anti-DSG3-GFP binding, flow cytometry; active compounds read low | binding (percent of control), % at 10 µM | 310,000 compounds, 0.48% hits | AID 588358;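 active = binding more than 3 SD below its plate's average and above zero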;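 also: hits lower antibody fragment binding to DSG3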
Arrestin-AP2 inh: blocks beta-arrestin peptide binding to AP2 adaptin. FITC-arrestin peptide / GST-AP2 beads, flow cytometry; AP2 beta2 appendage carries R879A mutation. inhibition, % at 10 µM. 340,000 compounds, 0.31% hits. AID 504490;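 active = inhibition above a set limit, near 3 SD of compounds lacking own fluorescence, cut at about 54% in these data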
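System: GST-AP2 R879A glutathione beads; medium: PBS, Tween 20 0.05%, BSA 0.1%; reagent: fluorescein-tagged arrestin peptide at 50 nM final; schedule: pre-incubation 12 min, peptide binding 1 h, room temperature; detection: flow cytometry, FL1 (488/535 nm); read-out: inhibition as reduced fluorescein signal on beads, percent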
HDAC3 inh: inhibitors of human histone deacetylase 3; inhibition, % at 8.3 µM; 320,000 compounds, 0.15% hits; O15379; recombinant HDAC3, fluorogenic peptide/trypsin coupled, fluorescence; in the data active = inhibition above about 26%, passing the limit was not always enough
Target sequence (O15379 whole entry, looked up): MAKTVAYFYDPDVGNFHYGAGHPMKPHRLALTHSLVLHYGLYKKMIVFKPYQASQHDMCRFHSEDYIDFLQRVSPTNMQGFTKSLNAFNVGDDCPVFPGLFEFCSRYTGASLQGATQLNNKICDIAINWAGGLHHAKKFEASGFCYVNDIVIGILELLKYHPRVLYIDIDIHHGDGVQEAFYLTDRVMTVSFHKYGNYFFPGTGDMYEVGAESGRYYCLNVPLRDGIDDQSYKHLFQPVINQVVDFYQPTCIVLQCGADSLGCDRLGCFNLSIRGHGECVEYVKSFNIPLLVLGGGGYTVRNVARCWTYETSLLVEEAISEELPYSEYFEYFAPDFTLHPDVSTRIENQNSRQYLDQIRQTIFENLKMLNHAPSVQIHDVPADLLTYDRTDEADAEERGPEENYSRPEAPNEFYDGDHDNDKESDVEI
LANA-H2A inh: blocks KSHV LANA binding to histone H2A/H2B; 320,000 compounds, 0.6% hits; Q9QR71; cell-free LANA-H2A/H2B peptide, fluorescence polarization; inhibition, % (test concentration not listed); in the data active = inhibition mostly above about 10%, no sharp cut-off; inactive = mostly below about 6.7%
Arr AP2 CP1: inhibitors of human beta-arrestin and AP2 interaction | shares compounds with Arrestin-AP2 inh | GST-AP2 beads, FITC arrestin peptide binding, flow cytometry; GST-fused beta2-adaptin appendage, R879A mutant | inhibition, % at 10 µM | 1,300 compounds, 2% hits | AID 504908;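 active = inhibition above a set limit, roughly 3 SD of non-fluorescent compound noise, cut at about 38% in these data; inactive = inhibition at or below that limit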;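 also: loss of bead fluorescence from 50 nM FITC arrestin peptide bound to appendage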
GST GSH counter: counter-screen for beta-arrestin AP2 inhibitors: GST-GSH bead binding; shares compounds with Arrestin-AP2 inh; AID 588338; inhibition, % at 10 µM; GST-fluorescein binding to GSH beads, fluorescence; 1,300 compounds, 2% hits;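 active = inhibition above 50%, about 3 SD of the inhibition seen with non-fluorescent compounds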;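 also: fluorescein maleimide labelled GST captured on 4 micron glutathione beads; higher means more loss of bead fluorescence from quenching or blocked binding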
Numbers stand for hits; n = inactive; u = inconclusive; x = not tested or not shown. This is a sample that favours compounds with a hit; in the whole collection about 1.5% have one here.

SMILES	T cell modulator	DSG3 Ab inh	Arrestin-AP2 inh	HDAC3 inh	LANA-H2A inh	Arr AP2 CP1	GST GSH counter
CCOC(=O)C1CCN(c2cc3c(cc2NC(=O)c2ccccc2)n(C)c(=O)n3C)CC1	n	n	n	n	n	n	n
CC(C)CCNC(=O)CCn1nc(-c2ccc(Cl)cc2)ccc1=O	n	n	n	n	n	x	x
CN(Cc1ccccn1)C(=O)C1CCC(=O)N(Cc2cccc(F)c2)C1 (stereo not drawn)	n	n	n	n	n	x	x
Cc1ccc(NC(=O)C(Cc2ccccc2)NC(=O)OCc2ccccc2)cc1C (stereo not drawn)	n	n	n	n	n	x	x
COc1ccccc1-n1c(SCC(=O)NC2CC2)nc2ccccc2c1=O	n	n	60	n	n	n	n
COc1cc(OC)c(NC(=O)CC(=O)Nc2cc(Cl)c(OC)cc2OC)cc1Cl	n	n	n	n	n	x	x
Cc1ccc(S(=O)(=O)N2CCN(C(=O)C3CC3C)CC2)c(C)c1 (stereo not drawn)	n	u	n	n	n	x	x
CC(/C=C/C=C/c1ccccc1)=N\NC(=O)c1cccnc1	n	n	n	n	n	x	x
O=C(Nc1ccccc1)c1nn(-c2ccccc2)c(=O)cc1C(F)(F)F	n	x	101	n	n	n	n
COc1ccccc1Nc1nc2c(C)cccc2cc1C#N	n	n	57	n	n	n	n
COc1ccc(C2SCC(=O)N2c2ccc(F)cc2)cc1 (stereo not drawn)	n	n	n	n	n	x	x
CC(C)Cn1c(N)c(C(=O)COC(=O)c2cccn2C)c(=O)n(C)c1=O	n	n	n	n	n	n	n
Cc1ccc(/C=C2\SC(=S)N(CC3CCCO3)C2=O)o1 (stereo not drawn)	n	x	n	n	n	x	x
O=C(Nc1ccccc1C(=O)NCCc1ccc(O)cc1)c1ccco1	n	n	n	n	n	x	x
CCOc1ccc(NC(=O)COC(=O)Cn2cnc3ccccc32)cc1	n	n	n	n	n	x	x
O=C(/C=C/c1ccco1)Nc1nnc(-c2ccco2)s1	n	n	n	n	n	x	x
CCOC(=O)COc1ccc2c(C#N)c3ccccn3c2c1	x	n	56	x	x	n	n
CCOC(=O)C1=C(COC(=O)CCCOc2ccccc2)NC(=O)NC1C (stereo not drawn)	x	n	n	x	x	n	n
CCn1c(NCc2cccs2)nc2ccccc21	n	n	n	n	n	x	x
O=C1C(Cl)=C(NC(=O)c2ccccc2)C(=O)C(Cl)=C1NC(=O)c1ccccc1	n	n	58.1	u	n	75.0	n
N#C/C(=C/c1cn(-c2ccccc2)nc1-c1cccc(S(=O)(=O)N2CCOCC2)c1)C(=O)NCc1ccco1	n	n	99	n	n	n	n
Nc1c(C(=O)NCc2cccs2)nnn1CC(=O)Nc1cccc(Cl)c1	n	n	99.1	n	n	n	n
NS(=O)(=O)c1ccc(NC(=O)/C=C/c2cn(-c3ccccc3)nc2-c2cccc(Cl)c2)cc1	n	n	58	n	n	n	n
COc1ccc(F)cc1CN1CCN(C(=O)CCC(=O)Nc2nnc(CC(C)C)s2)CC1	n	n	54	n	n	n	n
COc1ccc2cc(-c3cc(C(=O)OCC(=O)NC4CCS(=O)(=O)C4)c4ccccc4n3)ccc2c1 (stereo not drawn)	n	4.6	106	n	n	60	188
SMILES	T cell modulator	DSG3 Ab inh	Arrestin-AP2 inh	HDAC3 inh	LANA-H2A inh	Arr AP2 CP1	GST GSH counter
O=C(Nc1nnc(C2=COCCO2)o1)c1cccc(Br)c1	n	n	57	n	n	n	n
CC(C)c1nc2sc3c(NCc4ccco4)ncnc3c2c2c1COC(C)(C)C2	n	n	101.2	n	n	n	n
NC(C(=O)O)C1ON=C(Cl)C1O (stereo not drawn)	x	n	n	x	x	x	x
C=CCC[C@@H](Cc1ccc(F)cc1)C(=O)OCCNC(=O)[C@@H](CC=C)CC(=O)N[C@H](CO)Cc1ccccc1	n	n	n	n	n	x	x
Nc1nnc(SCC(=O)OCC(=O)Nc2ccccc2F)s1	n	n	57	n	n	n	n
Cc1cccc(C)c1NC(=S)Nc1ccc(F)cc1	x	n	57.5	n	n	n	n
O=C1CCC(C(=O)N2CCN(c3cnccn3)CC2)CN1CCc1ccccc1 (stereo not drawn)	x	n	x	x	x	x	x
NC(=O)c1c(NC(=O)C(=O)N2CCOCC2)sc2c1CCC2	n	n	n	n	n	x	x
CCN(CC)C(=O)Cn1cc(/C=C(\C#N)C(=O)NC2CC2)c2ccccc21	n	n	61	n	n	n	n
COc1cc2c(cc1NC(=O)COc1ccccc1OC)oc1ccccc12	n	n	n	n	n	n	n
Cc1ccc(C(=O)N2CCC(C(=O)c3ccc(F)cc3)CC2)cc1	x	n	58	x	x	n	n
CC(=O)Nc1ccc(C(=O)COC(=O)c2cc(C)oc2C)c(F)c1	n	n	72	n	n	n	n
O=C(O)CC(O)(CC(=O)O)C(=O)O	n	n	n	n	n	x	x
CCCc1cc(=O)oc2cc(C)cc(OC(C)C(=O)NCc3ccncc3)c12 (stereo not drawn)	n	n	n	n	n	x	x
CC1CN(S(=O)(=O)c2ccc(C(=O)Nc3nc(-c4cc5ccccc5o4)cs3)cc2)CC(C)O1 (stereo not drawn)	n	n	106.6	n	n	n	n
O=C(O)C1OC(C(=O)O)C(C(=O)O)C1C(=O)O (stereo not drawn)	x	n	58	x	x	n	n
Cc1cc(Cl)ccc1OCCCC(N)=O	n	x	n	n	n	x	x
Cn1c(N)c(C(=O)COC(=O)c2ccc(C(F)(F)F)cc2)c(=O)n(C)c1=O	n	n	n	n	n	n	n
c1ccc(Nc2ccccn2)cc1	n	x	n	n	n	x	x
COc1cc2c(cc1NC(=O)CSc1ccc(C)cc1)oc1ccccc12	n	n	n	n	n	n	n
Cc1cc(C)cc(NC(=O)c2cccc3c2C(=O)N(C2CCCCC2)C3)c1	n	n	62	n	n	n	n
O=C(CNC(=O)OCc1ccccc1)OC(c1ccccc1)c1ccccc1	x	n	n	x	x	x	x
CCOc1ncccc1C(=O)Nc1cccc(S(=O)(=O)N2CCOCC2)c1	n	n	n	n	n	n	n
CCSCc1nnc(SCC(=O)Nc2cccc(C(C)=O)c2)n1C	n	n	n	n	n	x	x
CCCCCCN1C=C/C(=C\C=C(C#N)C#N)c2ccccc21	n	n	75	n	n	n	n
